Results: ChEMBL document CHEMBL4680134, “Structural optimization of natural product nordihydroguaretic acid to discover novel analogues as AcrB inhibitors” (Eur J Med Chem, 2020)
Values after ≈ are worked out from the molar mass of the structure shown. Active and inactive are the calls of the source. The rule behind the calls is not given here.

Key:
[1] = molecular target: T1, Multidrug efflux pump subunit AcrB (Escherichia coli (strain K12)) (UniProt P31224); assay: Inhibition of AcrB in Escherichia coli BW25113 assessed as potentiation of tetraphenylphosphonium induced antibacterial activity by measuring tetraphenylphosphonium MIC at 8 ug/ml measured after 18 hrs by checkerboard titration method (reference value: 1024 ug/ml); settings: dose 8.0 µg/ml
T1 sequence (whole entry): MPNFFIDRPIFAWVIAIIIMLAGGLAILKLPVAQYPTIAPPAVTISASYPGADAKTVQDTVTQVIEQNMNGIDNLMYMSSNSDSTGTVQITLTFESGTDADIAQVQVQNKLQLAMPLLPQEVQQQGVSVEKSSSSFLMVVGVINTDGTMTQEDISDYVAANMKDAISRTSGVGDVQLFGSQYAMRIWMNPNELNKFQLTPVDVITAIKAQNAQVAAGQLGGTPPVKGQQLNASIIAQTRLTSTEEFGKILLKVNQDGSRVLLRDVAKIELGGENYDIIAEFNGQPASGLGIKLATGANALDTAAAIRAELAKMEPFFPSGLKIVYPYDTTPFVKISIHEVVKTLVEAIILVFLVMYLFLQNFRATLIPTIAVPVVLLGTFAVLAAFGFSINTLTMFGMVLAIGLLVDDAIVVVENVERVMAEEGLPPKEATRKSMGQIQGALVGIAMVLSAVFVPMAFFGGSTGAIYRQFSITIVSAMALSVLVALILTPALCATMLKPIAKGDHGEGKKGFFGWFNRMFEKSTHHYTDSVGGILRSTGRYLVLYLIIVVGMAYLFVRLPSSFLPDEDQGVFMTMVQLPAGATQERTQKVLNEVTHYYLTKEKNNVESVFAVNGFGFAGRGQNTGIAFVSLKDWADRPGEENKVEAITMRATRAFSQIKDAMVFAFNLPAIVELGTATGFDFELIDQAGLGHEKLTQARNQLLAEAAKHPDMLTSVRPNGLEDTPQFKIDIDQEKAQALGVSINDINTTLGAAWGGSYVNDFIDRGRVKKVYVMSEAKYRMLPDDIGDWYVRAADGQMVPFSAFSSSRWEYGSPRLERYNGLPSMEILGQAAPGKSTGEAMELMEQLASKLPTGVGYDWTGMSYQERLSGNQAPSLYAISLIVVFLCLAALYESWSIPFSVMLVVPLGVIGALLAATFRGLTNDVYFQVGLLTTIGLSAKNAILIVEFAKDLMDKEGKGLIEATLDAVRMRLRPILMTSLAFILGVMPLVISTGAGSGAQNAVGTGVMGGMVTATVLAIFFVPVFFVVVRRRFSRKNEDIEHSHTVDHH

[2] = molecular target: T1, Multidrug efflux pump subunit AcrB (Escherichia coli (strain K12)); assay: Inhibition of AcrB in Escherichia coli BW25113 assessed as potentiation of levofloxacin induced antibacterial activity by measuring levofloxacin MIC at 8 ug/ml measured after 18 hrs by checkerboard titration method (reference value: 0.06 ug/ml); settings: dose 8.0 µg/ml
[3] = molecular target: T1, Multidrug efflux pump subunit AcrB (Escherichia coli (strain K12)); assay: Inhibition of AcrB in Escherichia coli BW25113 assessed as potentiation of levofloxacin induced antibacterial activity by measuring fold change in levofloxacin MIC at 32 ug/ml measured after 18 hrs by checkerboard titration method relative to levofloxacin alone; settings: dose 32.0 µg/ml
[4] = test system: Cell membrane; assay: Induction of outer membrane permeabilization in wild type Escherichia coli BW25113 assessed as increase in nitrocefin hydrolysis at 256 ug/ml by spectrophotometry analysis; settings: dose 256 µg/ml
How it was run: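 Outer-membrane permeability: intact E. coli treated with 10 µM CCCP to block nitrocefin efflux, then exposed to compound. Nitrocefin hydrolysis by periplasmic β-lactamase followed as increasing absorbance at 490 nm over time. Polymyxin B as permeabilizer control, untreated cells as baseline. Duplicate experiments on different days.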

[5] = Growth inhibition of Escherichia coli BW25113 expressing AcrB after 18 hrs by broth microdilution assay
How it was run: (§1)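 MIC determined by 96-well broth microdilution in E. coli BW25113 expressing AcrB ((+)AcrB) and an isogenic acrB-deleted strain ((-)AcrB). Used to set the compound concentrations for synergy testing that produce no direct antibacterial effect.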

[6] = Growth inhibition of Escherichia coli harboring AcrB deletion mutant at higher concentration after 18 hrs by broth microdilution assay; how it was run: as §1
[7] = test system: Cell membrane; assay: Induction of inner membrane permeabilization in CCCP treated wild type Escherichia coli BW25113 measured after 10 mins by Di0C2(3) probe based fluorimetric method; settings: escherichia coli bw25113, 10 min
How it was run: (§2)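 Cells left untreated or exposed to compound at 8-256 µg/mL for 10 min, then DiOC2(3) added and fluorescence followed to plateau. Cells re-energized with 0.5% glucose; membrane potential build-up read as fluorescence rise to plateau, then dissipated with CCCP.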

[8] = molecular target: T1, Multidrug efflux pump subunit AcrB (Escherichia coli (strain K12)); assay: Inhibition of AcrB in Escherichia coli BW25113 assessed as potentiation of chloramphenicol induced antibacterial activity by measuring chloramphenicol MIC at 256 ug/ml measured after 18 hrs by checkerboard titration method (reference value: 8 ug/ml); settings: dose 256.0 µg/ml
[9] = molecular target: T1, Multidrug efflux pump subunit AcrB (Escherichia coli (strain K12)); assay: Inhibition of AcrB in Escherichia coli BW25113 assessed as potentiation of tetraphenylphosphonium induced antibacterial activity by measuring tetraphenylphosphonium MIC at 256 ug/ml measured after 18 hrs by checkerboard titration method (reference value: 1024 ug/ml); settings: dose 256.0 µg/ml
[10] = molecular target: T1, Multidrug efflux pump subunit AcrB (Escherichia coli (strain K12)); assay: Inhibition of AcrB in Escherichia coli BW25113 assessed as reduction in glucose-induced nile red efflux at 100 to 200 uM preincubated for 15 mins followed by nile red addition and incubated for 3 hrs in shaker in presence of CCCP by fluorimetric analysis; settings: dose 100-200 µM, time 195.0 min
How it was run: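 Whole-cell efflux: wild-type and ΔAcrB cells preloaded with Nile Red, with or without compound, before fluorescence readings. Efflux triggered at 100 s with 0.2% glucose and followed by fluorometry. The ΔAcrB strain marks maximal accumulation. Triplicate experiments with different cell batches.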

[11] = test system: Cell membrane; assay: Induction of inner membrane permeabilization in CCCP treated wild type Escherichia coli BW25113 at 64 ug/ml measured after 10 mins by Di0C2(3) probe based fluorimetric method; settings: escherichia coli bw25113, 10 min, dose 64 µg/ml; how it was run: as §2
[12] = molecular target: T1, Multidrug efflux pump subunit AcrB (Escherichia coli (strain K12)); assay: Inhibition of AcrB in Escherichia coli BW25113 assessed as potentiation of chloramphenicol induced antibacterial activity by measuring fold change in chloramphenicol MIC at 128 ug/ml measured after 18 hrs by checkerboard titration method relative to chloramphenicol alone; settings: dose 128.0 µg/ml
[13] = molecular target: T1, Multidrug efflux pump subunit AcrB (Escherichia coli (strain K12)); assay: Inhibition of AcrB in Escherichia coli BW25113 assessed as potentiation of erythromycin induced antibacterial activity by measuring fold change in erythromycin MIC at 128 ug/ml measured after 18 hrs by checkerboard titration method relative to erythromycin alone; settings: dose 128.0 µg/ml
[14] = test system: Cell membrane; assay: Induction of inner membrane permeabilization in CCCP treated wild type Escherichia coli BW25113 at 128 ug/ml measured after 10 mins by Di0C2(3) probe based fluorimetric method; settings: escherichia coli bw25113, 10 min, dose 128 µg/ml; how it was run: as §2
[15] = test system: Cell membrane; assay: Induction of inner membrane permeabilization in CCCP treated wild type Escherichia coli BW25113 at 64 to 256 ug/ml measured after 10 mins by Di0C2(3) probe based fluorimetric method; settings: escherichia coli bw25113, 10 min, dose 64-256 µg/ml; how it was run: as §2

Row | SMILES | MIC [1] [µg/mL] | MIC [2] [µg/mL] | MIC [8] [µg/mL] | MIC [9] [µg/mL] | other results
1 | O=C(NCCc1ccc(O)c(O)c1)c1ccccc1O | 1020 | 0.06 |  |  | fold change (FC) [3]: 2; Activity [4]: Non-Toxic
2 | O=C(NCCc1ccc(O)c(O)c1)c1ccc(C(F)(F)F)cc1 | 1020 | 0.06 |  |  | 
3 | Cc1ccc(C(=O)NCCc2ccc(O)c(O)c2)cc1 | 1020 | 0.06 |  |  | MIC [5]: 64 µg/mL (≈ 236 µM); growth inhibition (GI) [6]: Toxic; Activity [7]: Toxic
4 | Oc1ccc(CCCCc2ccc(Br)cc2)cc1O |  |  | 8 | 512 | 
5 | Nc1ccccc1C(=O)NCCc1ccc(O)c(O)c1 | 1020 | 0.06 |  |  | 
6 | O=C(NCCc1ccc(O)c(O)c1)c1ccc(O)c(O)c1 | 1020 | 0.06 |  |  | inhibition [10]: Active; Activity [4]: Non-Toxic; Activity [11]: Non-Toxic
7 | Nc1cc(N)cc(C(=O)NCCc2ccc(O)c(O)c2)c1 | 512 | 0.06 |  |  | inhibition [10]: Active; Activity [11]: Non-Toxic
8 | O=C(NCCc1ccc(O)c(O)c1)c1ccc(Br)cc1 | 1020 | 0.06 |  |  | 
9 | Nc1ccc(C(=O)NCCc2ccc(O)c(O)c2)cc1 | 1020 | 0.06 |  |  | fold change (FC) [12]: 4; fold change (FC) [13]: 4
10 | O=C(NCCc1ccc(O)c(O)c1)c1cc(O)c(O)c(O)c1 | 1020 | 0.06 |  |  | fold change (FC) [3]: 2; fold change (FC) [12]: 4; fold change (FC) [13]: 4; Activity [11]: Non-Toxic
11 | Oc1ccc(CCCCc2ccccc2O)cc1O |  |  | 4 | 512 | Activity [14]: Toxic
12 | C[C@H](Cc1ccc(O)c(O)c1)[C@@H](C)Cc1ccc(O)c(O)c1 [MASOPROCOL] |  |  | 2 | 64 | Activity [4]: Toxic; Activity [15]: Toxic
13 | Oc1ccc(CCCCc2ccc(Cl)cc2)cc1O |  |  | 16 | 512 | 
14 | Oc1ccc(CCCCc2cc3cccc4ccc5cccc2c5c43)cc1O |  |  | 4 | 256 | 
15 | Oc1ccc(CCCCCCCc2ccc(O)c(O)c2)cc1O |  |  | 8 | 512 | inhibition [10]: Active; Activity [11]: Non-Toxic
16 | Oc1ccc(CCCCc2ccc(O)c(O)c2)cc1O |  |  | 4 | 512 | 
17 | Oc1ccc(CCCCc2cc(O)c(O)c(O)c2)cc1O |  |  | 1 | 256 | Activity [4]: Non-Toxic; Activity [14]: Non-Toxic
18 | Oc1ccc(CCCCCCc2ccc(O)c(O)c2)cc1O |  |  | 8 | 512 | 
19 | Oc1ccc(CCCCCc2ccc(O)c(O)c2)cc1O |  |  | 8 | 32 | growth inhibition (GI) [6]: Toxic; inhibition [10]: Active; Activity [14]: Toxic
20 | Oc1ccc(CCCc2ccc(O)c(O)c2)cc1O |  |  | 8 | 512 | Activity [4]: Non-Toxic
